Measured values: ChEMBL document CHEMBL1629686, “Substrate selectivity and a novel role in inhibitor discrimination by residue 237 in the KPC-2 beta-lactamase” (Antimicrob Agents Chemother, 2010)

Legend:
Klebsiella pneumoniae [1] = experiment: Activity of Klebsiella pneumoniae 1534 beta-lactamase KPC-2 T237S mutant by spectrophotometric analysis
In short: (§1)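 Purified KPC-2 variant enzymes (periplasmic lysate from E. coli, preparative isoelectric focusing). Hydrolysis followed by diode-array spectrophotometry in 10 mM PBS, pH 7.4, room temperature. Enzyme at 10 nM with substrate in molar excess for pseudo-first-order conditions. Vmax and Km came from a nonlinear least-squares Michaelis-Menten fit.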

Klebsiella pneumoniae [2] = experiment: Activity of Klebsiella pneumoniae 1534 beta-lactamase KPC-2 T237E mutant by spectrophotometric analysis; in short: as §1
Klebsiella pneumoniae [3] = experiment: Ratio of Kcat/Km for Klebsiella pneumoniae 1534 beta-lactamase KPC-2 T237S mutant by spectrophotometric analysis; in short: as §1
Klebsiella pneumoniae [4] = experiment: Ratio of Kcat/Km for Klebsiella pneumoniae 1534 beta-lactamase KPC-2 T237E mutant by spectrophotometric analysis; in short: as §1
Klebsiella pneumoniae [5] = experiment: Ratio of Kcat/Km for Klebsiella pneumoniae 1534 beta-lactamase KPC-2 T237A mutant by spectrophotometric analysis; in short: as §1
Klebsiella pneumoniae [6] = experiment: Activity of Klebsiella pneumoniae 1534 beta-lactamase KPC-2 T237A mutant by spectrophotometric analysis; in short: as §1
Klebsiella pneumoniae [7] = experiment: Selectivity index, Ratio of Kcat/Km for Klebsiella pneumoniae 1534 beta-lactamase KPC-2 T237S mutant to ratio of Kcat/Km for Klebsiella pneumoniae 1534 beta-lactamase KPC-2 by spectrophotometric analysis
In short: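 Kinetics used purified enzymes in 10 mM PBS, pH 7.4, room temperature, with 10 nM enzyme and substrate in excess. Km and Vmax came from a Michaelis-Menten fit. kcat/Km of the variant was compared with wild type as ΔΔG = −RT ln of the kcat/Km ratio.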

O=C(Cc1cccs1)N[C@@H]1C(=O)N2C(C(=O)O)=C(/C=C/c3ccc([N+](=O)[O-])cc3[N+](=O)[O-])CS[C@H]12
Km (Klebsiella pneumoniae [1]): 5 µM | kcat (Klebsiella pneumoniae [1]): 50 s⁻¹ | Km (Klebsiella pneumoniae [2]): 167 µM | kcat (Klebsiella pneumoniae [2]): 92 s⁻¹ | kcat/Km (Klebsiella pneumoniae [3]): 1e+07 M⁻¹ s⁻¹ | kcat/Km (Klebsiella pneumoniae [4]): 600000 M⁻¹ s⁻¹ | kcat/Km (Klebsiella pneumoniae [5]): 1.3e+07 M⁻¹ s⁻¹ | Km (Klebsiella pneumoniae [6]): 15 µM | kcat (Klebsiella pneumoniae [6]): 191 s⁻¹ | fold change (FC) (Klebsiella pneumoniae [7]): 2.7
